SUMO1 PPI mod – SUMO1-SIM interaction modulation; inhibition, % at 20 µM; SUMO1 binding to a labelled peptide, TR-FRET, 1 h; AID 602429; P63165; 360,000 tested, 0.33% active; in the data active means inhibition above about 37%
Target sequence (P63165 whole entry, looked up): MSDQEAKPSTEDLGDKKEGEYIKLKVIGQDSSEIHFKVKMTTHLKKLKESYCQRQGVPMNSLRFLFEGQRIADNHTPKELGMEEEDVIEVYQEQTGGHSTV
Rpn11 block – blocks the human proteasome subunit Rpn11; O00487; human 26S proteasome, Ub4-pepOG fluorescence polarization; 20S core pre-blocked with epoxomicin; inhibition, % at 20 µM; 360,000 tested, 0.59% active; AID 588493;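 active means inhibition at 20 µM, scaled to each plate's controls, above about 33%, limit read from the data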
Target sequence (O00487 whole entry, looked up): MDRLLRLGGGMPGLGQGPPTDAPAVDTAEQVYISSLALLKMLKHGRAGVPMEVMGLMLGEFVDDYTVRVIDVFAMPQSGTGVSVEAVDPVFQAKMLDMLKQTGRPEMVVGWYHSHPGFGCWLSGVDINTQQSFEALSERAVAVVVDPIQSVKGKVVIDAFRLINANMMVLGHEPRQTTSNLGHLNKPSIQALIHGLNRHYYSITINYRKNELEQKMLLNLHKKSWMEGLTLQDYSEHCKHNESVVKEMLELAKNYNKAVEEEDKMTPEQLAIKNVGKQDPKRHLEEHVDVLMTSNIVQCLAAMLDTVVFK
CSN deneddyl inh – CSN deneddylation inhibition. Purified CSN, SCF-Nedd8-OG deneddylation, fluorescence polarization. 360,000 tested, 0.38% active. AID 651999. inhibition, % at 12.5 µM;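 active means pattern-corrected inhibition above about 35%, with an unprinted fluorescence ratio check between 0.5 and 1.5, limit read from the data, passing the limit was not always enough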;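 further: 0% = enzyme with substrate and 100% = substrate without enzyme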
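Assay system: Purified human Csn5 enzyme expressed in HEK293T cells | Amount: Enzyme 0.24 nM | Measured by: Fluorescence polarization readout | Medium: Tris/NaCl/DTT buffer, pH 7.5 | Compound dosing: One concentration, 12.5 µM, 0.25% DMSO | Times: 90 min incubation of compound, enzyme and substrate at room temperature | Control set: no-enzyme wells high, enzyme-with-substrate wells low | Read-out: % inhibition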
DNMT1 inh – blocks human DNA methyltransferase DNMT1; P26358; DNMT1 molecular beacon, Hinp1I cleavage, fluorescence; inhibition (reported as % activation of signal), % at 10 µM; 360,000 tested, 0.83% active; AID 588458; in the data active means inhibition above about 50%
SKN-1 inh – inhibitors of C. elegans SKN-1; C. elegans VP596 Pgst-4::GFP/RFP ratio, acrylamide-induced, 24 h; inhibition, % at 21.8 µM; 360,000 tested, 0.49% active; AID 624304;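 active means interference check ratio from 0.5 to 1.5 plus GFP to RFP signal ratio inhibition reaching or exceeding a fixed threshold, cut at about 30% in these data, passing the limit was not always enough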
MT1-MMP act inh – blocks activation of human MT1-MMP; P50281; HT1080 RFP-PRO-GFP cells, GFP/RFP ratio fluorescence, overnight; percent of plate control window, DMSO zero; GFP/RFP ratio change, % at 20 µM; 360,000 tested, 0.061% active;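 active means GFP/RFP ratio change of at least 30% with cell ATP level not reduced by more than half and red fluorescence within 50% of control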
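Assay system: HT1080 RFP-PRO-GFP cells. Benchmarks: DMSO vehicle wells and RFP-L50D-GFP reporter cell wells. Times: overnight cell settling, then overnight compound exposure, 37 °C, 5% CO2. Compound: 20 µM single dose, 1% DMSO. Read-out basis: GFP/RFP fluorescence ratio.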
DNMT1 confirm – DNMT1 inhibition confirmation, single concentration; shares compounds with DNMT1 inh; 2,300 tested, 8% active; AID 602385; inhibition, % at 10 µM; DNMT1 molecular beacon HinP1I cleavage, fluorescence;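 active means average inhibition of at least 30% in the single-concentration confirmation test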
DNMT1 interf – shows spectral interference in the DNMT1 beacon assay | shares compounds with DNMT1 inh | DNMT1 molecular beacon spectral interference counterscreen, fluorescence 485/520 | activation (fluorescence interference), % at 10 µM | 2,300 tested, 1% active | AID 602387;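 active means activation of at least 30% at 10 µM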;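 further: DNMT1 catalytic domain with a HinP1I cleavage step and a FAM/dabcyl DNA beacon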
* marks the source's active call; other numbers are inactive results; . = not tested or not shown. An excerpt weighted towards active compounds, which were near 2.3% of everything screened.

SMILES | SUMO1 PPI mod | Rpn11 block | CSN deneddyl inh | DNMT1 inh | SKN-1 inh | MT1-MMP act inh | DNMT1 confirm | DNMT1 interf
COc1ccc(/C=C(/NC(=O)c2ccc(C)cc2)C(=O)NCc2ccncc2)cc1 | -4 | -6 | 6 | 4 | 7 | -5 | . | .
Clc1ccc(NNc2ccnc3cc(Cl)ccc23)cc1 | 0 | -7 | 11 | 14 | 3 | 6 | . | .
CCS(=O)(=O)NCc1ccc2c(c1)cc(C)n2C | -21 | -4 | -4 | -7 | 18 | 6 | . | .
COc1ccc([C@H]2[C@H](C(=O)C(C)(C)C)N3N=Cc4ccccc4C3[C@]23N=C(c2ccccc2)OC3=O)cc1OC (stereo partly drawn) | -5 | 8 | 0 | 55* | 1 | -1 | 3 | 2
C[n+]1cccc2cccc([O-])c21 | 40* | -56 | 30 | 78* | 4 | 1 | 2 | -3
COc1ccccc1C#CC1=CC(=O)CC(C)(C)C1 | -17 | -17 | 2 | 6 | -2 | -1 | . | .
Cc1cc(C)c(NC(=O)Cn2nnc(C(=O)NCCc3ccccc3)c2N)c(C)c1 | 8 | 5 | 8 | 23 | 8 | 1 | . | .
CCOc1cc(/C=C2/C(=N)N3C(=NC2=O)SN=C3S(=O)(=O)C(C)C)ccc1OC(=O)c1ccco1 | -1 | . | 28 | -2 | 8 | -49 | . | .
Cc1nc2ccccn2c1C(=O)N/N=C/c1ccc([N+](=O)[O-])o1 | 0 | -17 | 13 | 64* | -1 | -9 | 5 | -2
O=C(COC(=O)/C=C/c1ccco1)Nc1ncc(C(F)(F)F)cc1Cl | -2 | -19 | 18 | 71* | 19 | -4 | 18 | 3
CC(=O)OC[C@@H]1CN(Cc2ccccc2)C[C@H](n2cnc3c(Nc4ccccc4)ncnc32)O1 | 2 | 2 | -2 | -4 | 6 | 5 | . | .
CCc1nc2c(OCc3cccc(Cl)c3)cccn2c1N(C)C(=O)C1CC1 | 6 | 0 | 6 | -2 | -9 | -12 | . | .
N#Cc1c(-c2cccc(Br)c2)cc(-c2ccco2)[nH]c1=O | 29 | 12 | 36* | 87* | 2 | -43 | 10 | 14
COC(=O)C[C@@H]1CC[C@@H](NS(=O)(=O)c2ccccc2OC)[C@@H](CO)O1 | 2 | . | -2 | . | -4 | -3 | . | .
CCOC(=O)C1=CCN(S(=O)(=O)c2ccc(Br)cc2)C1c1ccc(C)cc1 (stereo not drawn) | 4 | -1 | 0 | -13 | 9 | -5 | . | .
CC(=O)N(CN1C(=O)c2ccccc2C1=O)c1ccc2c(c1)oc1ccccc12 | -11 | -6 | -2 | 79* | -1 | 0 | 2 | 2
COc1cc(C=C2C(=O)C=CC2=O)ccc1O | 18 | . | 30 | . | 6 | 9 | . | .
O=C(NCCc1ccccc1O)c1cc2c(cc1[N+](=O)[O-])OCO2 | -33 | -3 | 65 | 43 | 0 | 2 | 1 | 5
O=S(=O)(Nc1ccc(-c2ccc(N3CCOCC3)nn2)cc1)c1ccc(Cl)c(Cl)c1 | -12 | 3 | -6 | 83* | 18 | -6 | 5 | 5
O=C(/C=C/[C@H]1O[C@@H](n2ccc(=O)[nH]c2=O)[C@H](O)[C@@H]1O)NCc1ccco1 | 1 | 5 | 5 | 6 | -9 | 4 | . | .
O=C(O)C1C=CCC(C(=O)O)C1 (stereo not drawn) | -2 | -1 | 3 | 98* | -2 | -1 | 3 | 5
O=C(COC(=O)c1cc(-c2cccs2)nc2ccccc12)NCc1ccco1 | 5 | -2 | 14 | 51* | 0 | 4 | 17 | 4
